Screening data as filed in PubChem BioAssay.
VLA-4 inh: inhibition in a human VLA-4 binding assay. VLA-4 expressing cells, ligand binding flow cytometry. inhibition, % (about 7 µM as worked out from the volumes in the protocol). 330,000 compounds, 0.2% hits. AID 2557; in the data active = inhibition above about 50%
Target sequence (P13612 whole entry, looked up): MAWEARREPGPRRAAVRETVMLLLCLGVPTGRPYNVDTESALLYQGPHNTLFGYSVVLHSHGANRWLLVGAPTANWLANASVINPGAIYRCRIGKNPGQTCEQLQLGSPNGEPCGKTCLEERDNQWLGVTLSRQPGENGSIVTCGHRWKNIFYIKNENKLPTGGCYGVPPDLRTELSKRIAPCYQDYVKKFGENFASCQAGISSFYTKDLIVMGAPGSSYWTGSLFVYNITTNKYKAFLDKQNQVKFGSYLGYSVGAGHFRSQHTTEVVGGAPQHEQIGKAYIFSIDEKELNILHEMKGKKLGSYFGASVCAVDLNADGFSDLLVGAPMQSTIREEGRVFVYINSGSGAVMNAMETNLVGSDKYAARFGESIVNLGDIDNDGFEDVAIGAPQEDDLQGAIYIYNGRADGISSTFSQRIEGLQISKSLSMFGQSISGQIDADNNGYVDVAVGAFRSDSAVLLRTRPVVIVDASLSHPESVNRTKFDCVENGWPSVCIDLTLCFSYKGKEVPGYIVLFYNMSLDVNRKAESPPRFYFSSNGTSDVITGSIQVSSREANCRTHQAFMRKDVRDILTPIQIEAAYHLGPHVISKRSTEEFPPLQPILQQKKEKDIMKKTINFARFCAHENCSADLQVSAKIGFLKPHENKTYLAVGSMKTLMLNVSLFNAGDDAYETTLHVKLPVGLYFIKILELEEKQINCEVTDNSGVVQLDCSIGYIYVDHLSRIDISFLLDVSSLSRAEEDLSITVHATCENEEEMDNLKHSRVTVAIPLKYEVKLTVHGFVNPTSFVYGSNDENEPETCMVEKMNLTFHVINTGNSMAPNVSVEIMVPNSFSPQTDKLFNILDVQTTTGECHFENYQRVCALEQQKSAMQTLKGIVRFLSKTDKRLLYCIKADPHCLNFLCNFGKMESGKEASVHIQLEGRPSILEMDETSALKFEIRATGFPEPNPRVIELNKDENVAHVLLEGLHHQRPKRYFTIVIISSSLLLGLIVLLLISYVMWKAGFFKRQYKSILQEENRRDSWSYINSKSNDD
Myeloid diff 2: promotes myeloid progenitor differentiation; AID 624256; ER-HoxA9 myeloid progenitors, lysozyme-GFP differentiation, flow cytometry; 360,000 compounds, 1% hits; calls only at 10 µM;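 active = normalized GFP-positive differentiation at or above the plate's own cutoff, the solvent-only control mean plus 3 SD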;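 also: cells exposed to compound for four days before flow analysis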
Platelet DG rel: modulates dense granule release in human platelets; inhibition, %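 (compounds screened at 7.5 µM in platelet-rich plasma)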; 300,000 compounds, 0.22% hits; human platelet-rich plasma, SFLLRN dense granule ATP release, luminescence;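 active = mean replicate score, as percent of positive control, at or above 50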
SENP1 FRET inh: blocks the human SENP1 SUMO protease catalytic domain. Q9P0U3. recombinant SENP1 catalytic domain, CyPet-SUMO1-YPet FRET cleavage. inhibition, % at 10 µM. 360,000 compounds, 0.21% hits. AID 624204;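 active = inhibition at least 30% at 10 µM, raw YFP signal under a set limit, fluorescence ratio 0.5 to 1.5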;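 also: 0% = enzyme with DMSO and 100% = no enzyme wells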
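Material – human SENP1 catalytic domain · Input – SENP1 enzyme, 20 pM final · Compound dosing – single concentration of 10 µM compound, 0.5% DMSO final · Timing – enzyme reaction for 50 min at room temperature, dark · Measured by – FRET fluorescence in CFP and YFP emission channels · Control set – no-enzyme wells low, DMSO-plus-enzyme wells high control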
VLA-4 mod pick: confirmation of allosteric modulators of human VLA-4 integrin. shares compounds with VLA-4 inh. 1,300 compounds, 2% hits. U937 cells, HUTS-21 LIBS mAb binding, flow cytometry; LDV ligand present at threefold Kd. inhibition, % at 6.7 µM; in the data active = inhibition above about 40%;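 also: 0% = ligand without compound and 100% = no ligand background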
Active calls of the source: *; i = inactive; ? = inconclusive; · = no result given; + = active, no number. Compounds with a hit are over-represented: about 1.5% of the library has one in this group of screens.

SMILES	VLA-4 inh	Myeloid diff 2	Platelet DG rel	SENP1 FRET inh	VLA-4 mod pick
O=C1Cc2cc(S(=O)(=O)NCc3ccc(F)cc3)ccc2N1	-2	i	·	-6	0
C[C@@H](NC(=O)[C@@H]1Cc2ccccc2CN1)C(=O)NC1CCCCC1	51*	i	-6	0	-1
COc1ccc(S(=O)(=O)NCc2ccccc2Cl)cc1OC	93*	i	9	2	0
CCCCN(C)C(=O)C(Cc1ccccc1)NS(=O)(=O)c1ccc2c(c1)CCC(=O)N2 (stereo not given)	54*	i	-4	1	-2
CCOc1ccccc1C1CC(=O)Nc2cc(OC)c(OC)c(OC)c21 (stereo not given)	7	i	-1	0	-2
COc1ccc(NC(=O)C2CCN(C(=O)c3ccccc3)CC2)cc1OC	4	i	0	3	·
Cc1ccc(S(=O)(=O)c2c(N)n(CCCN(C)C)c3nc4ccccc4nc23)cc1	0	i	4	-88	·
CCCCCCCSc1nnc(-c2ccccc2N)c(=O)[nH]1	0	i	0	10	·
CC1CC(C)CN(C(=O)c2ccc(C#N)cc2)C1 (stereo not given)	60*	i	10	1	10
COc1cccc(-n2c(Cc3cc(=O)[nH]c(=O)[nH]3)nnc2SCC(=O)N2CCCCCC2)c1	-5	i	·	10	9
O=[N+]([O-])c1cccnc1Nc1ccc(Cl)cc1	·	i	·	2	·
O=C(OCC(=O)N1CCOCC1)c1ccc[nH]c1=O	52*	i	1	1	2
O=C(/C=C/c1cccnc1)/C=C/c1cccnc1	·	?	·	1	·
Cc1ccc(C(=O)Nc2nc3n(n2)C(c2ccccc2)CC(=O)N3)cc1 (stereo not given)	4	i	-11	2	·
COc1ccc2c(c1)N(C)/C(=C1/SC(=NCc3ccccc3)N(c3ccccc3)C1=O)S2	90*	i	-2	-6	5
COc1ccc(N(CC(=O)Nc2cccc(OC)c2)S(=O)(=O)c2c(C)nn(C)c2C)cc1	0	i	·	0	6
CCc1ccc(C(=O)NNC(=O)CCN2CCN(Cc3ccccc3)CC2)cc1	21	i	7	4	·
CCOc1ccc(NC(=O)COC(=O)c2c(OC)cccc2OC)cc1	-6	i	1	-1	-16
CCc1ccc(N(CC(=O)Nc2ccccc2C(=O)N2CCCC2)S(C)(=O)=O)cc1	-14	i	-34	2	·
COc1ccc(-n2c(=S)[nH]c3cc(C(=O)NCc4ccco4)ccc3c2=O)cc1OC	-7	i	-1	3	·
CCOC(=O)C(Oc1ccc2c(-c3ccc(OC)cc3)cc(=O)oc2c1C)c1ccccc1 (stereo not given)	3	i	0	-4	·
Cc1ccc(-c2nn3c(-c4ccco4)nnc3c3ccccc23)cc1S(=O)(=O)NCC1CCCO1 (stereo not given)	39	i	-2	0	3
CC(=NNC(=O)CCC(=O)Nc1ccccc1Cl)c1ccco1	-4	i	·	2	·
COc1ccc(-c2ccnc3[nH]n(-c4ccccc4)c(=O)c23)cc1	0	+	-3	5	·
O=C(N[C@@H](Cc1ccccc1)C(=O)Nc1ccc(F)cc1)C1CCNCC1	10	i	-1	2	·
SMILES	VLA-4 inh	Myeloid diff 2	Platelet DG rel	SENP1 FRET inh	VLA-4 mod pick
CCN(CC)S(=O)(=O)c1cccc(C(=O)OCC(=O)Nc2ccccc2OC(F)F)c1	-1	i	7	3	0
Cc1oc(C)c2c(=O)ccc3c(c12)OC(N)=C(C#N)C3c1ccc(F)cc1 (stereo not given)	7	+	2	-17	·
CCOC(=O)C1CCCN(C2CC(=O)N(c3ccc(C)c(C)c3)C2=O)C1 (stereo not given)	-1	i	-2	1	2
O=[N+]([O-])c1ccc(N/N=C/c2cn(-c3ccccc3)nc2-c2ccccc2)cc1	-274	+	7	5	·
COc1cccc(N2CCN(C(=O)c3cccc(NC4=NC5CS(=O)(=O)CC5S4)c3)CC2)c1 (stereo not given)	-40	i	12	1	0
O=C(Nc1ccccc1)c1ccn[nH]1	4	i	11	1	·
CC(C)NC(=O)Cn1cc(C(=O)C(=O)N2CCOCC2)c2ccccc21	4	i	-6	-1	7
Cc1nc(NCc2ccco2)c2c(C)c(C)sc2n1	0	?	0	1	·
Cc1sc(-c2ccccn2)nc1OC(=O)c1ccc(Cl)c(Cl)c1	6	i	7	3	·
NC(=O)c1cnn(-c2ccc3ccccc3c2)c1N	6	i	-3	-20	·
CCCc1cc(C(=O)N2CCCC(Nc3ccc(C)c(C)c3)C2)n(C)n1 (stereo not given)	-13	i	-1	0	·
O=C(O)CCC(=O)OC1CC2CCC1C2 (stereo not given)	1	i	3	0	·
Cc1ccc(NC(=O)c2cc(S(=O)(=O)N3CCCCC3)ccc2N2CCOCC2)c(C)c1	·	i	·	1	·
CN(C(=O)CN1C(=O)c2ccccc2S1(=O)=O)C1CCCCC1	-2	i	·	2	·
COc1ccc(-c2ccc(CN3C(C(C)C)C(=O)N(Cc4cn(CC5CCCCC5)nn4)CCS3(=O)=O)cc2)cc1 (stereo not given)	·	i	·	1	·
Cc1cc(C)n(-c2nc(NC(C)C)nc(NC(C)C)n2)n1	57*	i	12	-1	5
CCOC(=O)c1ccccc1NC(=O)CSc1nc2ccccc2c(=O)n1CCCN1CCOCC1	-2	i	·	2	·
COCCCN(CC(=O)NCc1ccccc1)S(=O)(=O)c1ccc(C)cc1	13	i	-2	-1	4
COc1cccc(CNC(=O)Nc2cccs2)c1	92*	i	-5	-3	-1
CCNc1nc(NCC)nc(-n2nc(C)cc2C)n1	15	i	3	1	0
COc1cccc(NC(=O)COC(=O)CCC2CCCC2)c1	5	i	·	3	·
Cc1ccc(C(=O)Nc2c(C)cc(-c3ccccc3)oc2=O)cc1	7	i	14	0	·
CC(C)Oc1cccc(-c2cc(C(=O)N3CCN(c4ncccn4)CC3)c3ccccc3n2)c1	17	i	2	-1	-2
CN(C)CCOc1ccc(-c2c(-c3ccccc3)sc3ccccc23)cc1	70*	?	·	1	30
